Published values collected from several papers.
Lines come from different studies, so protocols differ.
Organism: Enterococcus faecalis
Effect on: microbial growth

Compound | technique | strain | time | MIC
Cc1ccc2nc(-c3c4ccccc4cc4ccccc34)[nH]c2c1 | broth dilution | ATCC29212 | – | 64 µg/mL
Cc1ccc(C)n1-c1ccc(C(=O)NNC=O)cc1 | broth dilution | ATCC14506 | 18 h | 31.2 µg/mL
Clc1ccc(-c2nc3ccccc3[nH]2)cc1Cl | broth dilution | ATCC29212 | – | 32 µg/mL
CO[C@@H](C(N)=O)[C@H](NC(=O)c1ccc(NC(=O)c2ccc(C#N)cc2)cc1)C(=O)Nc1ccc(C(=O)Nc2ccc(C(=O)Nc3ccc(C(=O)O)cc3)c(O)c2OC(C)C)cc1 | – | ATCC29212 | – | 0.125 µg/mL
CCn1cc(C(=O)O)c(=O)c2cc(F)c(N3CCNCC3)cc21 | broth dilution | NCTC12697 | – | 4 µM
C=CCn1c(-c2ccc(OC)c(OC)c2)nc2ccccc21 | broth dilution | ATCC29212 | – | 64 µg/mL
O=C(O)c1cn(C2CC2)c2cc(N3CCNCC3)c(F)cc2c1=O | broth dilution | ATCC14506 | 18 h | < 5 µg/mL
Cc1ccc2nc(-c3ccc([N+](=O)[O-])cc3)n(Cc3ccccc3)c2c1 | broth dilution | ATCC29212 | – | 8 µg/mL
CCn1cc(C(=O)O)c(=O)c2cc(F)c(N3CCNCC3)cc21 | broth dilution | ATCC14506 | 18 h | < 5 µg/mL
C/C=C(\C)c1cc(O)c(C)c(OC(=O)c2c(C)c(Cl)c(O)c(Cl)c2O)c1 | broth dilution | ATCC29212 | – | 8 µg/mL
Cc1ccc(C)n1-c1ccc(-c2nnc(-c3ccc(Br)cc3)[nH]2)cc1 | broth dilution | ATCC14506 | 18 h | 8 µg/mL
C/C=C(\C)c1cc(O)c(C)c(OC(=O)c2c(C)cc(O)c(Cl)c2O)c1 | broth dilution | ATCC29212 | – | 8 µg/mL
Cc1ccc(C)n1-c1ccc(-c2nnc(-c3ccc(O)cc3)[nH]2)cc1 | broth dilution | ATCC14506 | 18 h | 31.2 µg/mL
C/C(=C\c1ccc(C#N)cc1)C(=O)Nc1ccc(C(=O)N[C@@H](CC(N)=O)C(=O)Nc2ccc(C(=O)Nc3ccc(C(=O)Nc4ccc(C(=O)O)cc4)c(O)c3OC(C)C)cc2)cc1 | – | ATCC29212 | – | 0.5 µg/mL
COc1ccc(-c2nc3ccc(C)cc3[nH]2)cc1OC | broth dilution | ATCC29212 | – | 128 µg/mL
CNC(=O)c1cc(Oc2ccc(NC(=O)Nc3ccc(Cl)c(C(F)(F)F)c3)cc2)ccn1 | – | – | – | > 100 µM
Clc1ccc(Cn2c(-c3ccc(Cl)cc3)nc3ccccc32)cc1 | broth dilution | ATCC29212 | – | 16 µg/mL
C/C=C(\C)c1cc(OC(=O)c2c(O)c(C)c(O)c(Cl)c2/C(C)=C/C)c(C)c(O)c1C(=O)O | broth dilution | ATCC29212 | – | 64 µg/mL
Cc1ccc(C)n1-c1ccc(-c2n[nH]c(=S)[nH]2)cc1 | broth dilution | ATCC14506 | 18 h | 4 µg/mL
CC1(C)S[C@@H]2[C@H](NC(=O)[C@H](N)c3ccccc3)C(=O)N2[C@H]1C(=O)O | broth dilution | ATCC29212 | – | 2 µg/mL
